Experimental data: ChEMBL document CHEMBL1157537 (J Med Chem, 2008)
Calls of active or inactive are those of the source. The rule behind the calls is not given here.

Legend:
[1] = species on record: Rattus norvegicus; test: Progestational activity in estrone-treated ovariectomized rat assessed as reduction of breast alveolar bud proliferation; format: functional, organism-based
In short: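 Ovariectomized rats were treated with estrone, alone or combined with test progestin, and compared with vehicle and estrone-only groups. Endpoints were uterine epithelial cell height, vaginal epithelial thickness and mammary alveolar bud proliferation.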

[2] = tested on: Rattus norvegicus; test: Inhibition of ovulation in rat assessed as reduction in number of ova at 0.25 to 2.0 mg/kg, po for 5 days; format: functional, organism-based
In short: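 Female rats (n = 6 per group) received vehicle or progestin for 5 days at 0.25, 1.0 or 2.0 mg/kg. The number of ova per rat and the number of rats ovulating were then determined.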

[3] = target: T1, Progesterone receptor (Homo sapiens) (UniProt P06401); test: Agonist activity at human progesterone receptor in human T47D cells assessed as alkaline phosphatase activity relative to progesterone; format: functional, cell-based
T1 sequence (whole entry): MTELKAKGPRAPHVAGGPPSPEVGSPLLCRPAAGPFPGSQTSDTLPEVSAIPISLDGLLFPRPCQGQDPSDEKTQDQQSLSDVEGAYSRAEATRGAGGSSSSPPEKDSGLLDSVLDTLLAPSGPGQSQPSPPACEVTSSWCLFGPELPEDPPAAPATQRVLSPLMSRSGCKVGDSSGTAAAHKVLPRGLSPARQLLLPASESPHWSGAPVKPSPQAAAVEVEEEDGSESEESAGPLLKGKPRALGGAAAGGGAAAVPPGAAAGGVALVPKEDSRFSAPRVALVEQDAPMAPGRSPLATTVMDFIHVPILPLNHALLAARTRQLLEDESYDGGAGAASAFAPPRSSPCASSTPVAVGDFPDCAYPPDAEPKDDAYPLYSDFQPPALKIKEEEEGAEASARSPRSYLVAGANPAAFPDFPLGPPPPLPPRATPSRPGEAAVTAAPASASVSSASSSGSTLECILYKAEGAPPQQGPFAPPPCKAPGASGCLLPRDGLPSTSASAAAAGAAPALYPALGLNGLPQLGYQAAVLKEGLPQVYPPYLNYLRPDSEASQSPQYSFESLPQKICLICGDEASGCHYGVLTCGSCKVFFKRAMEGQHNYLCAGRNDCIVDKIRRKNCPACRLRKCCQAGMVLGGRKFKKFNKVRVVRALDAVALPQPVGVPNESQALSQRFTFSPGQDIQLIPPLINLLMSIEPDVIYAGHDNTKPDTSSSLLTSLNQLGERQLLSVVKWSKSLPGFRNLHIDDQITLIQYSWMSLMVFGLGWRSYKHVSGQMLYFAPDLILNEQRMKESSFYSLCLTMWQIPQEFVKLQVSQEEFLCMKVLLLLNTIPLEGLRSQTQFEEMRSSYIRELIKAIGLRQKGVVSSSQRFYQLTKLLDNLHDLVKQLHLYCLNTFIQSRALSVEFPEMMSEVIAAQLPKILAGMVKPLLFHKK

[4] = target: T2, Mineralocorticoid receptor (Homo sapiens) (UniProt P08235); test: Antagonist activity at human mineralocorticoid receptor relative to aldosterone; format: functional
T2 sequence (whole entry): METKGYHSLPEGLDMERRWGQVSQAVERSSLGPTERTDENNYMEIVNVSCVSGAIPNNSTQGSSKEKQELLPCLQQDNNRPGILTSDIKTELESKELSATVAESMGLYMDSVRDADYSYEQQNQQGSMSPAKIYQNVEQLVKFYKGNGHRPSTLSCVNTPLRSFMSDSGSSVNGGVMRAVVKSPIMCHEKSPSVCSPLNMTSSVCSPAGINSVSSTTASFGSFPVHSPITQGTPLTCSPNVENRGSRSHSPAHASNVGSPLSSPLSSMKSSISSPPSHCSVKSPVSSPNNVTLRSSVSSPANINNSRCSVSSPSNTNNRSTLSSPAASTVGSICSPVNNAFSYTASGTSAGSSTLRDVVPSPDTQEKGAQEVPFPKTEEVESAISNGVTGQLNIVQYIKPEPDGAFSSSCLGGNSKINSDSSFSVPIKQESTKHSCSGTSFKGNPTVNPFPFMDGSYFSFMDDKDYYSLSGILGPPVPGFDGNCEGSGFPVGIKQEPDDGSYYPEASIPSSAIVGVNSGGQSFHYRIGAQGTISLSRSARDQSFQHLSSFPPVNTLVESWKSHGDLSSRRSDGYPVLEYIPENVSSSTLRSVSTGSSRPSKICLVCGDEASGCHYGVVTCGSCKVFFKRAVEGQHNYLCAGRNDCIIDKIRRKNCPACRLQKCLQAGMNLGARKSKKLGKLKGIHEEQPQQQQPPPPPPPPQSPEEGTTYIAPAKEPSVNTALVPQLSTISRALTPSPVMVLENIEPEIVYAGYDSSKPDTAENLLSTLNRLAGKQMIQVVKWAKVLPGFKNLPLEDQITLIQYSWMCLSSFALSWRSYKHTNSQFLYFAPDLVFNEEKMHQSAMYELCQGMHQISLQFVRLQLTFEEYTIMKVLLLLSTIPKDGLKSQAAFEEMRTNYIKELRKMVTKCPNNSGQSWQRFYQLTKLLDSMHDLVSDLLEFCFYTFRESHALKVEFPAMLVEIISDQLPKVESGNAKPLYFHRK

[5] = target: T3, Androgen receptor (Homo sapiens) (UniProt P10275); test: Agonist activity at human androgen receptor relative to dihydrotestosterone; format: functional
T3 sequence (whole entry): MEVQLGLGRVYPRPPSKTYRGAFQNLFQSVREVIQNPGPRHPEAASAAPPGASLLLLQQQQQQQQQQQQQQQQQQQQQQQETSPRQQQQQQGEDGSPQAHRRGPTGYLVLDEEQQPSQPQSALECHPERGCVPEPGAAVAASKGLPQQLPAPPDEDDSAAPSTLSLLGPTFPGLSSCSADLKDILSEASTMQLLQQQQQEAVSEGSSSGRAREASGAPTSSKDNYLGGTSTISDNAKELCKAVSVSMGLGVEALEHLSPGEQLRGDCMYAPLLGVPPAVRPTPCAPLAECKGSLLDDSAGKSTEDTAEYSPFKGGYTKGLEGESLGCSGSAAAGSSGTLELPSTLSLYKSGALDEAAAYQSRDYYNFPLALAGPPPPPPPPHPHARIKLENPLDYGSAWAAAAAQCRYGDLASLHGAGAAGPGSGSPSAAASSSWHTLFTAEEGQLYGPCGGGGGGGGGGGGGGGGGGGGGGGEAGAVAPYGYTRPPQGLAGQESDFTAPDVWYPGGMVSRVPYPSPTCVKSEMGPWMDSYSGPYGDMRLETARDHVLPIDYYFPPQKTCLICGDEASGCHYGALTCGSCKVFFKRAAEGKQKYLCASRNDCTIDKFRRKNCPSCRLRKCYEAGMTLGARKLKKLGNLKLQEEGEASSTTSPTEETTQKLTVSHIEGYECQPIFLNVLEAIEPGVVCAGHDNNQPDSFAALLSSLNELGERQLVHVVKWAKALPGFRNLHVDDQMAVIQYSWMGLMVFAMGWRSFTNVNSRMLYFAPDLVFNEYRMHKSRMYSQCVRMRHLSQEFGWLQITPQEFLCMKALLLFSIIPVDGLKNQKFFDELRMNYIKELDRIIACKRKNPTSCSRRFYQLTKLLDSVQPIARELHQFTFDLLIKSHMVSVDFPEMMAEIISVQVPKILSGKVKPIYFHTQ

- Efficacy [3]: 55%
- Efficacy [4]: 93%
- Efficacy [5]: 177%
Structure (SMILES): CC1=C[C@@H]([C@@H]2Oc3c(F)cc(F)cc3-c3ccc4c(c32)C(C)=CC(C)(C)N4)CCC1 (stereo in doubt; (-)-5c)
- Activity [1]: Active
- Activity [2]: Active
